Experimental data collected from several papers.
Each line is one published result; the experiments were not run side by side.
Target: Serine/threonine-protein kinase TAO2 (TAOK2, Homo sapiens, UniProt Q9UL54)
One construct used (Q9UL54 1-1235): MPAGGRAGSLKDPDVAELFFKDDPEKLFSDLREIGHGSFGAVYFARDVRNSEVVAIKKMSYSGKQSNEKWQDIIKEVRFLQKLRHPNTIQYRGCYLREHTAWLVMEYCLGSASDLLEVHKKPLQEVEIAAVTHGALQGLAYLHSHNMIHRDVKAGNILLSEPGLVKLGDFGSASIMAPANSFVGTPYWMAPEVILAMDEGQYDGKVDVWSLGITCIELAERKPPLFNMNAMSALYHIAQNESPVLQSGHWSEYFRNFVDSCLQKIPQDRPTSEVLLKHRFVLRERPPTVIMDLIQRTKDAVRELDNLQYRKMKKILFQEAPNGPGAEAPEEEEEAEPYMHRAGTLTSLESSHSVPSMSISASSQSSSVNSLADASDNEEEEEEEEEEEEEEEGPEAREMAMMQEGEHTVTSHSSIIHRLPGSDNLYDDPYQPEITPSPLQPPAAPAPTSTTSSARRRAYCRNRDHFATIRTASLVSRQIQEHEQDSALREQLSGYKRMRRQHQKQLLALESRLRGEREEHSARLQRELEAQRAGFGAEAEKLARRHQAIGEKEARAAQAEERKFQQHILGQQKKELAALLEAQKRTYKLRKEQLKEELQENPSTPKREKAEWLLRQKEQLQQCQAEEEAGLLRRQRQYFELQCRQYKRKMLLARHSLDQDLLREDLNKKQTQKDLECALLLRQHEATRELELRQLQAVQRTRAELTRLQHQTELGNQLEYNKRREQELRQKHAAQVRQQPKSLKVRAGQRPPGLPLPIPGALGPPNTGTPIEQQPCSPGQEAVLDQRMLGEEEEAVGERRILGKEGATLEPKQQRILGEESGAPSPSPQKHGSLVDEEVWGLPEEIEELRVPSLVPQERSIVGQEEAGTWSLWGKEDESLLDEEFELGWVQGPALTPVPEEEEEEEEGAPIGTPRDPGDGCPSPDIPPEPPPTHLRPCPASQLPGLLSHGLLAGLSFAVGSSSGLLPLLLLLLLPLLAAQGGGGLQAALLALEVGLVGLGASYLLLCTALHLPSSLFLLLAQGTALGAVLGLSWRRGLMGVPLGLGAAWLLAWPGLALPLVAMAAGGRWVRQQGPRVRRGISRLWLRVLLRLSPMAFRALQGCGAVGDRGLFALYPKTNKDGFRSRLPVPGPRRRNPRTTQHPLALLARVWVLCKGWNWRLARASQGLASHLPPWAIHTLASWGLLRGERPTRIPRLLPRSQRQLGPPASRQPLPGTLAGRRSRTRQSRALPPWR

CC(C)(C)c1nc(-c2cccc(NS(=O)(=O)c3c(F)cccc3F)c2F)c(-c2ccnc(N)n2)s1
remaining activity (enzyme activity; inhibitor; radiometric; 1 µM): 35%

CCN(CC)CCNC(=O)c1c(C)[nH]c(/C=C2\C(=O)Nc3ccc(F)cc32)c1C
inhibition (enzyme activity; inhibitor; 10 µM): 29%

Nc1ncnc2occ(-c3ccc(NC(=O)Nc4cc(C(F)(F)F)ccc4F)cc3)c12
remaining signal (cell-free assay; inhibitor; 20 µM): 0%

CN(C)c1ncnc(-c2ccc3nc(Nc4cc(CN5CCN(C(=O)CC(F)(F)F)CC5)ccn4)[nH]c3c2)c1Cl
remaining binding (cell-free assay; competition with immobilised ligand; 1 µM): 80%

CN1CC(Oc2cnc(C#N)cc2-c2ccn3nc(NC(=O)C4CC4)cc3c2)C1
inhibition (enzyme activity; inhibitor; 1 µM): 0%

COc1cccc(CNC(=O)c2nc3scc(COCc4ccc(C(=O)O)cc4)c3c(=O)[nH]2)c1
remaining binding (cell-free assay; competition with immobilised ligand; 1 µM): 59.8%

CNC(=O)c1cc(Oc2ccc(NC(=O)Nc3ccc(Cl)c(C(F)(F)F)c3)cc2)ccn1
inhibition (enzyme activity; inhibitor; 0.3 µM): 84%

Fc1cccc(-n2cnc3c(NCc4nc5c(F)c(F)ccc5[nH]4)nc(N4CCOCC4)nc32)c1
binding vs control (binding; competition with immobilised ligand; 10 µM): 35%

COc1cccc2c(NCc3ccccc3)nc(-n3c(N)nc4ccccc43)nc12
inhibition (target engagement in cells; inhibitor; chemoproteomics; 20 mM): -6.8%

Cc1ccc(Nc2nccc(N(C)c3ccc4c(C)n(C)nc4c3)n2)cc1S(N)(=O)=O
inhibition (enzyme activity; inhibitor; 10 µM): 93%

CCN(CC)c1ccc(C2=NNC(=O)CC2C)cc1[N+](=O)[O-] (centres unmarked)
remaining activity (enzyme activity; inhibitor; 10 µM): 95%

O=C(N1CCS(=O)(=O)CC1)N1C[C@H](c2ccc(OC(F)(F)F)cc2)C[C@H](c2nc(C3CC3)no2)C1
remaining binding (cell-free assay; competition with immobilised ligand; 1 µM): 100%

Cc1cnc(NC2CCOCC2)nc1-n1cnc(C(=O)NC(CN)c2cc(F)cc(Cl)c2)c1 (centres unmarked)
remaining activity (enzyme activity; inhibitor; radiometric; 1 µM): 88%

C[C@@H](c1cccc(C#N)c1)n1cc(Cl)cc(C(N)=O)c1=N
remaining binding (cell-free assay; competition with immobilised ligand; 1 µM): 84%

COc1cc(-c2cc(-c3ccc(N4CCNCC4)cc3)cnc2C)cc(OC)c1OC
inhibition (enzyme activity; inhibitor; 0.1 µM): 2%

O=C(Nc1ccc(Oc2ccc(F)cc2)cc1)N1CCc2ncccc2[C@H]1c1ccc(F)cc1
remaining binding (cell-free assay; competition with immobilised ligand; 1 µM): 100%

CCCOc1ccc(OC)c(F)c1C(=O)c1ccc(C(=O)N[C@@H]2CNC[C@H]2NC(=O)c2ccc3[nH]ncc3c2)cc1
remaining activity (enzyme activity; inhibitor; 10 µM): 95%
